Compounds with a hit are over-represented: about 2.5% of the library has one in this group of screens.
Rin1-Abl PPI inh: inhibitors of human Rin1-Abl protein interaction. TR-FRET Rin1/Abl binding, biochemical. inhibition, % at 7.35 µM. 360,000 tested, 0.4% active. AID 588664; in the data active means inhibition above about 5%, passing the limit was not always enough
Beta2AR agonist: agonists of human beta-2 adrenergic receptor inducing internalization; P07550; Am2.2-beta2AR cells, FAP receptor internalization, flow cytometry; response, % (concentration not given with the values); 340,000 tested, 0.43% active; AID 504454;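 active means response above a set limit, near 3 SD of response in nonfluorescent compounds, cut at about 42% in these data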
MBD2 DNA inh: MBD2-methylated oligo binding inhibition; 370,000 tested, 0.31% active; Q9UBB5; TR-FRET, MBD2 binding to methylated oligonucleotide; AID 686964; inhibition, % at 4.4 µM; in the data active means inhibition above about 13%
Arr AP2 block: blocks beta-arrestin peptide binding to AP2 adaptin; FITC-arrestin peptide / GST-AP2 beads, flow cytometry; AP2 beta2 appendage carries R879A mutation; inhibition, % at 10 µM; 340,000 tested, 0.31% active;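 active means inhibition above a set limit, near 3 SD of compounds lacking own fluorescence, cut at about 54% in these data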
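system = GST-tagged AP2 beta2-adaptin appendage (R879A) on 4 µm glutathione beads | reagent = FITC-labelled arrestin peptide probe, 50 nM final | schedule = compound with beads 12 min RT, then probe 1 h RT | signal = HyperCyt-sampled flow cytometry, FL1 channel, ex 488/em 535 nm | read-out = percent response from loss of bead-bound FITC fluorescence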
ABHD5-PLIN5 inh: inhibitors of human ABHD5-perilipin-5 interaction. Split G. princeps luciferase complementation, luminescence, 4 h. inhibition, % at 4 µM. 360,000 tested, 0.78% active. AID 602281;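 active means inhibition above the mean inhibition across every tested compound plus 3 SD, cut at about 22% in these data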
Target sequence (Q00G26 whole entry, looked up): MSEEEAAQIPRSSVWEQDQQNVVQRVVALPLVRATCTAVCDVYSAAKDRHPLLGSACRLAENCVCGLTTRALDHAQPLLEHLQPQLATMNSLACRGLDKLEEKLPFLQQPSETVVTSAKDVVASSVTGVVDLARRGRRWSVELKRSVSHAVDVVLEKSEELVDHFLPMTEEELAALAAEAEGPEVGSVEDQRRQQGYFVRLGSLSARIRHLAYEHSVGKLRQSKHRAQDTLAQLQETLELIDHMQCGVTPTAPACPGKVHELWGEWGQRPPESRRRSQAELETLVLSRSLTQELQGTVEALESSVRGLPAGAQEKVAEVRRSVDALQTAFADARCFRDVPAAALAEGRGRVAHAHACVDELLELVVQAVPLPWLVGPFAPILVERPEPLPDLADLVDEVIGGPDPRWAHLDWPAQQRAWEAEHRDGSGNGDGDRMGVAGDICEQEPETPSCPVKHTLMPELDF
Target sequence (Q8WTS1 whole entry, looked up): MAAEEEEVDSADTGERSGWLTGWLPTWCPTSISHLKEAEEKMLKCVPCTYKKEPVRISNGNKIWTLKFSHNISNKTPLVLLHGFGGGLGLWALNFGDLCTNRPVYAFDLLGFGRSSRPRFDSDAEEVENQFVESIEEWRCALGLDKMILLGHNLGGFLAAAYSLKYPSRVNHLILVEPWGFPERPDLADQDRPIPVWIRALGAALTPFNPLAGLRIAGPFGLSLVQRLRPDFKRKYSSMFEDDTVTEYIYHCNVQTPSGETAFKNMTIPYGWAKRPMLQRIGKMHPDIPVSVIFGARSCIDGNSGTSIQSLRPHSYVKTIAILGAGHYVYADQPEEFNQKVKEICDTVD
UHRF1 MBD2 ctr: blocks human UHRF1 binding to methylated DNA; inhibition, % at 4.4 µM; UHRF1 binding to methylated oligo, TR-FRET; 370,000 tested, 0.75% active; Q96T88; AID 687016; in the data active means inhibition above about 21%;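 further: UHRF1 SRA domain binding a hemimethylated CpG hairpin DNA probe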
A number is an active result; 0 = inactive; - = no result given.

SMILES | Rin1-Abl PPI inh | Beta2AR agonist | MBD2 DNA inh | Arr AP2 block | ABHD5-PLIN5 inh | UHRF1 MBD2 ctr
CSc1nc(NCCOCCO)c2sc3nc(-c4ccco4)c4c(c3c2n1)CCC4 | 0 | 0 | 0 | 0 | 0 | 29
Cc1c(C(=O)N(C)C)c2cc(Cl)ccc2n1O | 0 | 0 | 0 | 0 | 0 | 0
Cc1cccc(N(C(=O)c2snc(C(N)=O)c2N)C(C(=O)NC2CCCC2)c2ccc(C)o2)c1 (centres undefined) | 0 | 0 | 0 | 0 | 0 | 69.6
O=C1/C(=C/c2ccc(O)cc2)CCc2ccc([N+](=O)[O-])cc21 | 0 | 0 | 0 | 0 | 0 | 0
O=Cc1ccc(/C=C2\c3ccccc3C(=O)N2c2ccccc2)o1 | - | - | 0 | - | - | 0
CC1=NN(C(N)=S)C(=O)C1N=Nc1ccc(O)cc1 (centres undefined) | 0 | 0 | 0 | 0 | 0 | 0
CCC1(CC)NC(=O)N(CC(=O)OCn2nnc3ccccc3c2=O)C1=O | 0 | 0 | 0 | 0 | 0 | 21.2
CCC(C)N(C(=O)CN1C(=O)C2CCCCN2C(=O)c2ccccc21)C(C)CC (centres undefined) | - | - | 0 | - | - | 0
O=C(CN1C(=O)/C(=C\c2ccco2)SC1=S)Nc1ccc(O)cc1C(=O)O | 0 | 0 | 26.7 | 0 | 0 | 86.6
CN(C(=O)CCn1nnc(-c2cccs2)n1)C1CCCCC1 | - | - | 0 | - | - | 0
O=C(N=C1SC2CS(=O)(=O)CC2N1CCc1ccccc1)C1CC1 (centres undefined) | 0 | 0 | 0 | 0 | 0 | 0
COc1ccc(/C=C/C(Cc2cccc(C(C)=O)c2)c2ccc(C)cc2)cc1 (centres undefined) | - | - | 0 | - | - | 0
COc1ccc(Cc2c(-c3ccco3)nc3ccc(Br)cn23)c(C)c1 | 0 | - | 0 | - | 42.6 | 0
C#CCOCCOCCOCCNc1nc(N2CCN(C(=O)CCCCCCCCCCNC(=O)Cn3cc(C[C@@H](C)O)nn3)CC2)nc(N2CCN(C(=O)CCCCCCCCCCNC(=O)[C@@H](CCC(=O)O)n3cc(CCCCCN)nn3)CC2)n1 | 0 | 0 | 0 | 0 | 0 | 0
COc1ccccc1C1CC(=O)Nc2cc(C)c(C)cc21 (centres undefined) | 0 | 0 | 0 | 0 | 0 | 0
COC(=O)CCCCC1SCC2NC(=O)NC21O (centres undefined) | 87.3 | 0 | 0 | 0 | 0 | 0
COc1ccc(CC(=O)Nc2ccc(-c3cn4cccc(C)c4n3)cc2)cc1OC | 0 | 0 | 0 | 0 | 0 | 0
Cc1cc(C)c2nc(N(CCCN(C)C)C(=O)c3ccc4c(c3)CCCC4)sc2c1 | - | - | 0 | - | - | 0
CC(C)CCNC(=O)CCn1nc(-c2ccc(Cl)cc2)ccc1=O | 0 | 0 | 0 | 0 | 0 | 0
Cc1ccc2cc(CCNS(=O)(=O)c3ccc(Br)cc3)c(=O)[nH]c2c1C | 0 | 54.9 | 0 | 0 | 0 | 0
CCCNc1ncnc2[nH]ncc12 | 0 | 0 | 0 | 0 | 0 | 0
Cn1c(SCC(=O)NC(=O)NCc2ccco2)nnc1-c1ccccc1 | 0 | 0 | 0 | 0 | 0 | 22
COc1cccc(/C=N/N2CCN(c3ccncc3S(=O)(=O)N3CCCCC3)CC2)c1 | 0 | 75 | 0 | - | 0 | 0
COc1ccc(C/C(C)=N/NC(=S)Nc2ccc(Cl)cc2)cc1 | 0 | 58 | 0 | 0 | 0 | 0
Cc1cccc(C)c1NC(=O)C1(C)CCC(=O)N1c1cc(C(C)(C)C)nn1C (centres undefined) | 0 | - | 0 | - | 0 | 22
SMILES | Rin1-Abl PPI inh | Beta2AR agonist | MBD2 DNA inh | Arr AP2 block | ABHD5-PLIN5 inh | UHRF1 MBD2 ctr
Cc1cccc2sc(NNC(=O)c3ccc(S(=O)(=O)N4CCc5ccccc5C4)cc3)nc12 | 0 | 0 | 0 | 0 | 23 | 0
N=C1/C(=C\c2ccc(SCc3ccco3)o2)C(=O)N=C2SC=NN12 | 0 | 0 | 0 | 0 | 0 | 51
CCOC(=O)Cn1cc(CN2C(C(=O)OC)CN(Cc3ccc(Cl)cc3)CCS2(=O)=O)nn1 (centres undefined) | - | - | 0 | - | - | 0
O=C(Nc1cccc(S(=O)(=O)N2CCCC2)c1)c1cc(=O)[nH]c2ccccc12 | 0 | 0 | 0 | 0 | 0 | 0
COc1ccccc1NC(=O)Cc1nnc(SCC(=O)Nc2ccc(F)cc2F)n1C | 0 | 0 | 0 | 0 | 0 | 0
Cc1cc(NC(=O)Cn2ccc([N+](=O)[O-])n2)no1 | 0 | 0 | 0 | 0 | 0 | 23.4
CC1CC(=O)C(C(C2=C(O)CC(C)CC2=O)c2ccccc2)=C(O)C1 (centres undefined) | 0 | 0 | 0 | 0 | 23.1 | 0
CC(C)OC(=O)C(C(=O)C(F)(F)F)c1cc(NS(=O)(=O)c2ccc3ccccc3c2)c2ccccc2c1O (centres undefined) | 0 | 0 | - | 0 | 41 | -
Cn1c(=O)[nH]c(=O)c2c1nc(Br)n2Cc1ccccc1Cl | 0 | 0 | 0 | 0 | 0 | 0
CSc1ccc(OC2CCCCC2NS(=O)(=O)c2ccccc2)cc1 (centres undefined) | 0 | 0 | 0 | 0 | 0 | 98
COc1ccc(C(=O)/C(=C/N(C)C)S(=O)(=O)c2ccccc2)cc1 | 0 | 0 | 0 | 0 | 0 | 54.7
CCCCCCCCCCOC(=O)Cn1c(COc2ccccc2)[n+](C)c2ccccc21 | 0 | 0 | 0 | 0 | 0 | 0
COc1ccc(CSc2nnc(SCC(=O)Nc3ccccc3-c3ccccc3)s2)cc1 | - | - | 0 | - | - | 0
O=C(NC1CCCCN(Cc2cccc(Cl)c2)C1=O)c1ccccn1 (centres undefined) | - | - | 0 | - | - | 0
COc1ccc2c(c1)c(=O)oc1cc(OCC(=O)N3CCc4ccccc4C3)ccc12 | 0 | 0 | 21 | 0 | 0 | 39
O=C(/C=C/c1ccccc1)c1ccccn1 | 0 | 0 | 0 | 0 | 23 | 0
CCC(C)[C@@H](C(=O)OC)N(Cc1cn(Cc2ccccc2)nn1)S(=O)(=O)c1ccccc1Br (some centres undefined) | - | - | 0 | - | - | 0
COC(=O)c1cc(Br)c(=O)n(-c2ccccn2)c1 | 0 | 0 | 0 | 0 | 0 | 37
CCCC#Cc1ccc2c(c1)O[C@H](CN(C)C(=O)CC1CC1)[C@H](C)CN([C@@H](C)CO)S2(=O)=O | 0 | - | 0 | - | 0 | 24.3
COc1ccc(OCCn2c(=N)n(CCO)c3ccccc32)cc1 | 0 | 0 | 0 | 0 | 0 | 0
Cc1nn(-c2ccccc2)c2sc(C(=O)NC3CCCCCCC3)cc12 | - | - | 0 | - | - | 0
O=C(/C=C/c1ccco1)Nc1ccccc1C(=O)O | 0 | 0 | 0 | 0 | 0 | 24
Cc1ccccc1C(=O)Nc1ccc(-c2nc3ccc(C(=O)c4ccccc4)cc3[nH]2)cc1 | 8.5 | 0 | 0 | 0 | 0 | 0
COc1ccc(Cc2c(-c3ccco3)nc3c(C)cc(Br)cn23)c(C)c1 | 0 | - | 0 | - | 0 | 0
Oc1cc(Nc2ccccc2)cc2cccnc12 | 0 | 0 | 0 | 0 | 0 | 0
COC(=O)[C@]12C[C@H](CC(=O)NCC3CCCCC3)C(=O)N(CCc3ccc(OC)c(OC)c3)C1=C[C@H](C1CCCC1)O[C@@H]2C | - | - | 0 | - | - | 0
Cc1ccc(-c2n[nH]c(=S)c3ccccc23)cc1 | 0 | 0 | 0 | 0 | 0 | 40.1
COC(=O)c1ccc(S(=O)(=O)N(Cc2ccccc2)Cc2ccccc2)n1C | 0 | 0 | 0 | 0 | 0 | 62
